Assay results from ChEMBL document CHEMBL4265950, “Discovery of furyl/thienyl β-carboline derivatives as potent and selective PDE5 inhibitors with excellent vasorelaxant effect” (Eur J Med Chem, 2018).

What was measured:
[1] = organism: Homo sapiens; experiment: Selectivity ratio of Ki for PDE6 (unknown origin) to Ki for PDE5 (unknown origin)
[2] = biological target: High affinity cGMP-specific 3',5'-cyclic phosphodiesterase 9A (Homo sapiens, UniProt O76083); experiment: Inhibition of full length recombinant human N-terminal GST-tagged PDE9A2 expressed in baculovirus infected sf9 cells using […] as substrate after 1 hr by fluorescence polarization assay
Method in brief: (§1)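 Fluorescence polarization assay run at 25 °C for 60 min in 40 mM MOPS pH 7.5, 0.5 mM EDTA, 15 mM MgCl2, 0.15 mg/mL BSA, 1 mM DTT, 0.05% ProClin 200. Contained 15 ng/mL PDE isoform and 100 nM FAM-cGMP or FAM-cAMP according to isoform, with 1% DMSO final. Binding agent added for 1 h at 25 °C; read at […] nm. IC50 from normalized nonlinear dose-response fit.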

[3] = biological target: cGMP-specific 3',5'-cyclic phosphodiesterase (Rattus norvegicus, UniProt O54735); experiment: (§2) Inhibition of PDE5 in Wistar rat mesentric arteries assessed as inhibition of phenylephrine-induced contraction by measuring increase in acetylcholine-induced vasorelaxation by pressure myographic method
Method in brief: (§3)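 Third-order rat mesenteric arteries (110–150 µm), 3–4 mm unbranched segments, cannulated in PSS (pH 7.4, 95% O2/5% CO2). Equilibrated 35 min while pressure was stepped 10→60 mmHg. Checked with 120 mM KCl and acetylcholine, then constricted with 20 µM phenylephrine (norepinephrine in text) and given compounds cumulatively. Ca²⁺-free PSS set maximal dilation. Outer diameter recorded as % relaxation; EC50 from normalized nonlinear fit.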

[4] = biological target: cGMP-dependent 3',5'-cyclic phosphodiesterase (Homo sapiens, UniProt O00408); experiment: Inhibition of recombinant human N-terminal FLAG-tagged PDE2A (2 to 941 residues) expressed in baculovirus infected sf9 cells using FAM-cyclic-3',5-AMP as substrate after 1 hr by fluorescence polarization assay; method in brief: as §1
[5] = biological target: High affinity 3',5'-cyclic-AMP phosphodiesterase 7A (Homo sapiens, UniProt Q13946); experiment: Inhibition of recombinant human N-terminal GST-tagged PDE7A (122 to end residues) expressed in baculovirus infected sf9 cells using FAM-cyclic-3',5-AMP as substrate after 1 hr by fluorescence polarization assay; method in brief: as §1
[6] = biological target: cAMP and cAMP-inhibited cGMP 3',5'-cyclic phosphodiesterase 10A (Homo sapiens, UniProt Q9Y233); experiment: Inhibition of recombinant human N-terminal GST-tagged PDE10A1 (2 to 789 residues) expressed in baculovirus infected sf9 cells using FAM-cyclic-3',5-AMP as substrate after 1 hr by fluorescence polarization assay; method in brief: as §1
[7] = biological target: High affinity cAMP-specific and IBMX-insensitive 3',5'-cyclic phosphodiesterase 8A (Homo sapiens, UniProt O60658); experiment: Inhibition of full length recombinant human N-terminal GST-tagged PDE8A1 expressed in baculovirus infected sf9 cells using FAM-cyclic-3',5-AMP as substrate after 1 hr by fluorescence polarization assay; method in brief: as §1
[8] = biological target: Dual specificity calcium/calmodulin-dependent 3',5'-cyclic nucleotide phosphodiesterase 1A (Homo sapiens, UniProt P54750); experiment: Inhibition of full length recombinant human N-terminal GST-tagged PDE1A expressed in baculovirus infected sf9 cells using FAM-cyclic-3',5-AMP as substrate after 1 hr by fluorescence polarization assay; method in brief: as §1
[9] = biological target: cGMP-inhibited 3',5'-cyclic phosphodiesterase 3B (Homo sapiens, UniProt Q13370); experiment: Inhibition of recombinant human N-terminal GST-tagged PDE3B (592 to end residues) expressed in baculovirus infected sf9 cells using FAM-cyclic-3',5-AMP as substrate after 1 hr by fluorescence polarization assay; method in brief: as §1
[10] = biological target: T1, cGMP-specific 3',5'-cyclic phosphodiesterase (Homo sapiens, UniProt O76074); experiment: Inhibition of PDE5 (unknown origin)
[11] = organism: Homo sapiens; experiment: Selectivity ratio of IC50 for PDE6 (unknown origin) to IC50 for PDE5 (unknown origin)
[12] = biological target: Dual 3',5'-cyclic-AMP and -GMP phosphodiesterase 11A (Homo sapiens, UniProt Q9HCR9); experiment: Inhibition of full length recombinant human N-terminal GST-tagged PDE11A4 expressed in baculovirus infected sf9 cells using FAM-cyclic-3',5-AMP as substrate after 1 hr by fluorescence polarization assay
[13] = organism: Homo sapiens; experiment: Selectivity index, ratio of IC50 for inhibition of full length recombinant human N-terminal GST-tagged PDE9A2 expressed in baculovirus infected sf9 cells to IC50 for inhibition of full length recombinant human N-terminal GST-tagged PDE5A1 expressed in baculovirus infected sf9 cells
[14] = biological target: T1, cGMP-specific 3',5'-cyclic phosphodiesterase; experiment: Inhibition of full length recombinant human N-terminal GST-tagged PDE5A1 expressed in baculovirus infected sf9 cells using FAM-cyclic-3',5-GMP as substrate after 1 hr by fluorescence polarization assay
[15] = biological target: 3',5'-cyclic-AMP phosphodiesterase 4A (Homo sapiens, UniProt P27815); experiment: Inhibition of full length recombinant human N-terminal GST-tagged PDE4A1A expressed in baculovirus infected sf9 cells using FAM-cyclic-3',5-AMP as substrate after 1 hr by fluorescence polarization assay
[16] = biological target: cGMP-specific 3',5'-cyclic phosphodiesterase (Rattus norvegicus) (UniProt O54735); experiment: as §2; method in brief: as §3
[17] = organism: Homo sapiens; experiment: Selectivity index, ratio of IC50 for inhibition of recombinant human N-terminal GST-tagged PDE10A1 (2 to 789 residues) expressed in baculovirus infected sf9 cells to IC50 for inhibition of full length recombinant human N-terminal GST-tagged PDE5A1 expressed in baculovirus infected sf9 cells
[18] = organism: Homo sapiens; experiment: Selectivity index, ratio of IC50 for inhibition of full length recombinant human N-terminal GST-tagged PDE11A4 expressed in baculovirus infected sf9 cells to IC50 for inhibition of full length recombinant human N-terminal GST-tagged PDE5A1 expressed in baculovirus infected sf9 cells
[19] = biological target: Cone cGMP-specific 3',5'-cyclic phosphodiesterase subunit alpha' (Homo sapiens, UniProt P51160); experiment: Inhibition of full length recombinant human N-terminal GST-tagged PDE6C expressed in baculovirus infected sf9 cells using […] as substrate after 1 hr by fluorescence polarization assay
[20] = organism: Homo sapiens; experiment: Selectivity index, ratio of IC50 for inhibition of full length recombinant human N-terminal GST-tagged PDE8A1 expressed in baculovirus infected sf9 cells to IC50 for inhibition of full length recombinant human N-terminal GST-tagged PDE5A1 expressed in baculovirus infected sf9 cells
[21] = biological target: T1, cGMP-specific 3',5'-cyclic phosphodiesterase; experiment: Inhibition of full length recombinant human N-terminal GST-tagged PDE5A1 expressed in baculovirus infected sf9 cells at 100 nM using FAM-cyclic-3',5-GMP as substrate after 1 hr by fluorescence polarization assay relative to control
Method in brief: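 Single-point test at 100 nM, reported as percent inhibition. Human PDE5 at 15 ng/mL with 100 nM FAM-cGMP in MOPS pH 7.5 buffer (MgCl2, EDTA, BSA, DTT), 1% DMSO final, 60 min at 25 °C. Binding agent added for 1 h, then fluorescence polarization read at […] nm.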

[22] = Stability of the compound in PDE5 enzyme assay condition at 100 uM by HPLC analysis; type: ADME
[23] = organism: Homo sapiens; experiment: Selectivity index, ratio of IC50 for inhibition of recombinant human N-terminal GST-tagged PDE7A (122 to end residues) expressed in baculovirus infected sf9 cells to IC50 for inhibition of full length recombinant human N-terminal GST-tagged PDE5A1 expressed in baculovirus infected sf9 cells
[24] = organism: Homo sapiens; experiment: Selectivity index, ratio of IC50 for inhibition of full length recombinant human N-terminal GST-tagged PDE6C expressed in baculovirus infected sf9 cells to IC50 for inhibition of full length recombinant human N-terminal GST-tagged PDE5A1 expressed in baculovirus infected sf9 cells

Chain of Dual specificity calcium/calmodulin-dependent 3',5'-cyclic nucleotide phosphodiesterase 1A (P54750 whole entry): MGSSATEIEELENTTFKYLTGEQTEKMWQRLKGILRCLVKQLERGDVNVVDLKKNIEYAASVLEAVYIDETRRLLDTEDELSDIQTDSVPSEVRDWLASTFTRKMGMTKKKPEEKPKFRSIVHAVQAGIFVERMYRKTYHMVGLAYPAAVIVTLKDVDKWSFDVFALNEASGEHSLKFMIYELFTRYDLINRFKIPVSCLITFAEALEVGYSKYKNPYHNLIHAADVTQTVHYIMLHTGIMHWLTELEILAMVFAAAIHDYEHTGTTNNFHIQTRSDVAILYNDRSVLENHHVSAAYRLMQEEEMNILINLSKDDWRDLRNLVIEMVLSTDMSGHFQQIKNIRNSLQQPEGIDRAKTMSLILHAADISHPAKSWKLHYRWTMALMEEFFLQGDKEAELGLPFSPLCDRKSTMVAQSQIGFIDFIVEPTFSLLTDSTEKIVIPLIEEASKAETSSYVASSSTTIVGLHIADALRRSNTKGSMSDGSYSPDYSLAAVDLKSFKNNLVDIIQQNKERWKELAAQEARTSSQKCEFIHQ
Chain of cGMP-inhibited 3',5'-cyclic phosphodiesterase 3B (Q13370 whole entry): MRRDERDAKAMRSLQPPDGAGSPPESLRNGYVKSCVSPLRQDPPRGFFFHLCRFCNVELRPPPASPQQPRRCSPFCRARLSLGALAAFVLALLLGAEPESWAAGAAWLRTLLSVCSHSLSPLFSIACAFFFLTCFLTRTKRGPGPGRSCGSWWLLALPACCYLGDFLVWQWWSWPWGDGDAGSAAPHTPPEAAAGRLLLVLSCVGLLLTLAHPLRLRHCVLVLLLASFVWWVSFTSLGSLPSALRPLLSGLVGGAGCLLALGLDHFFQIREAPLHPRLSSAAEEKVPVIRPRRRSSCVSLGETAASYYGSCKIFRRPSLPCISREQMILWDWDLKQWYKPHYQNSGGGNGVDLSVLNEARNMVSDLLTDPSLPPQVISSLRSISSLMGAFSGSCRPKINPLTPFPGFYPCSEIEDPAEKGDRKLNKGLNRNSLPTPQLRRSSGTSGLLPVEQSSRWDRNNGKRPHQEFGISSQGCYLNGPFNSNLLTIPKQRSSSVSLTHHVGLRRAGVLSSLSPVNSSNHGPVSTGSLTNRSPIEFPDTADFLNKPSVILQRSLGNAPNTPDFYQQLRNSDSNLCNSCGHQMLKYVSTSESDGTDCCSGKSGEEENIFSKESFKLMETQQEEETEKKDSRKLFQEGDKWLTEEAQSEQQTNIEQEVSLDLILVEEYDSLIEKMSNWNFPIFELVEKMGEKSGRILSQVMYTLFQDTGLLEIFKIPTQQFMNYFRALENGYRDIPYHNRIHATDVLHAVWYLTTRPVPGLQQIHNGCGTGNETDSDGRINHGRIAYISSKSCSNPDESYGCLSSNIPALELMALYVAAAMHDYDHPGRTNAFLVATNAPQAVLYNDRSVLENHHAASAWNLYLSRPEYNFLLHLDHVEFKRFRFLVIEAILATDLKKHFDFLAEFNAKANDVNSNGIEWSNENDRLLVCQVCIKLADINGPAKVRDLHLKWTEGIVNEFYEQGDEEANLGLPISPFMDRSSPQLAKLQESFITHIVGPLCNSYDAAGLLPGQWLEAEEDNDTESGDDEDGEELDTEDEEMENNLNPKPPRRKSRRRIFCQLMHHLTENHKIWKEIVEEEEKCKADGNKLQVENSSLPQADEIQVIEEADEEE
Chain of High affinity cAMP-specific and IBMX-insensitive 3',5'-cyclic phosphodiesterase 8A (O60658 whole entry): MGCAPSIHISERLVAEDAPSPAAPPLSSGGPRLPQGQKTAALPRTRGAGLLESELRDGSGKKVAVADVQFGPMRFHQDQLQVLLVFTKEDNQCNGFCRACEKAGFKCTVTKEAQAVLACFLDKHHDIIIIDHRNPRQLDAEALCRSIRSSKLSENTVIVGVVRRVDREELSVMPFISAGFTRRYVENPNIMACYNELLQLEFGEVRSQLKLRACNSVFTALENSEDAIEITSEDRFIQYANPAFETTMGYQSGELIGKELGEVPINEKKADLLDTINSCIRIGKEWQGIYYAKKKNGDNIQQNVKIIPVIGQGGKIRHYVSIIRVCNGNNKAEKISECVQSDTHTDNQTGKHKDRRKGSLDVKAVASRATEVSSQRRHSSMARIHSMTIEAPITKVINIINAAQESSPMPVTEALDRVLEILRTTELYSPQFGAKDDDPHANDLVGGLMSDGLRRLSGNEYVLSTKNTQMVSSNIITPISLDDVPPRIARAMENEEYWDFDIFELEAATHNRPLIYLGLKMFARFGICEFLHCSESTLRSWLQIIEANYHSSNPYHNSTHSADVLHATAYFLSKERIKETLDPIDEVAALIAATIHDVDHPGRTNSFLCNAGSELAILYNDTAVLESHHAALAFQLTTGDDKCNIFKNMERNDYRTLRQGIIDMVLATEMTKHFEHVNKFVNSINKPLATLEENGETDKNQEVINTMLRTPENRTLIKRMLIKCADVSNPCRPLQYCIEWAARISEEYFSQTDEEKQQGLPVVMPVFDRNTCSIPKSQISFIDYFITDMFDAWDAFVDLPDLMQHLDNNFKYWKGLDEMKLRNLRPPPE
Chain of Dual 3',5'-cyclic-AMP and -GMP phosphodiesterase 11A (Q9HCR9 whole entry): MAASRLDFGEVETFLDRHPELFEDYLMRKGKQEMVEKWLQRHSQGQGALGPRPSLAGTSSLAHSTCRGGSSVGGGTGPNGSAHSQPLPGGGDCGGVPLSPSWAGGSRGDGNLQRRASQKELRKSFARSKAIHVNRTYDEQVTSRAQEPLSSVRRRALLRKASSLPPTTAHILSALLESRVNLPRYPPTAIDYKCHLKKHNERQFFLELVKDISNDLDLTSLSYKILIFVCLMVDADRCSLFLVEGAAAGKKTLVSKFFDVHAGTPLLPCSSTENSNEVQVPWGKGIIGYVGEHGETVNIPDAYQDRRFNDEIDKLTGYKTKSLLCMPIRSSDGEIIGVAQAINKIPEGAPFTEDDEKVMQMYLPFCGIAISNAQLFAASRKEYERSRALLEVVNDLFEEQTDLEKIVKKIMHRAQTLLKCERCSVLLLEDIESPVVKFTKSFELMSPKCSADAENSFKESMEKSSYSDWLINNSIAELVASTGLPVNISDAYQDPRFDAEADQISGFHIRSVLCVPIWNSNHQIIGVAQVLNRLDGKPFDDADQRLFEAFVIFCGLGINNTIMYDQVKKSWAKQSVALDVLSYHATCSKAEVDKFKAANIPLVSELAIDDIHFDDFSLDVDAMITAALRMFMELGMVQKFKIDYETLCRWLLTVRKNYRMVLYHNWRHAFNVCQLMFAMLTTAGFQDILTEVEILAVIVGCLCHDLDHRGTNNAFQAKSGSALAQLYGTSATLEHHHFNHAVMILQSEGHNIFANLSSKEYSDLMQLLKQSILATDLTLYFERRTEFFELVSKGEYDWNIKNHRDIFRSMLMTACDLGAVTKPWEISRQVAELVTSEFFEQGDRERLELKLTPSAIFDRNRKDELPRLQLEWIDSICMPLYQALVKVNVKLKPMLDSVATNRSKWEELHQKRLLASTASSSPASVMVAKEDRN
Chain of 3',5'-cyclic-AMP phosphodiesterase 4A (P27815 whole entry): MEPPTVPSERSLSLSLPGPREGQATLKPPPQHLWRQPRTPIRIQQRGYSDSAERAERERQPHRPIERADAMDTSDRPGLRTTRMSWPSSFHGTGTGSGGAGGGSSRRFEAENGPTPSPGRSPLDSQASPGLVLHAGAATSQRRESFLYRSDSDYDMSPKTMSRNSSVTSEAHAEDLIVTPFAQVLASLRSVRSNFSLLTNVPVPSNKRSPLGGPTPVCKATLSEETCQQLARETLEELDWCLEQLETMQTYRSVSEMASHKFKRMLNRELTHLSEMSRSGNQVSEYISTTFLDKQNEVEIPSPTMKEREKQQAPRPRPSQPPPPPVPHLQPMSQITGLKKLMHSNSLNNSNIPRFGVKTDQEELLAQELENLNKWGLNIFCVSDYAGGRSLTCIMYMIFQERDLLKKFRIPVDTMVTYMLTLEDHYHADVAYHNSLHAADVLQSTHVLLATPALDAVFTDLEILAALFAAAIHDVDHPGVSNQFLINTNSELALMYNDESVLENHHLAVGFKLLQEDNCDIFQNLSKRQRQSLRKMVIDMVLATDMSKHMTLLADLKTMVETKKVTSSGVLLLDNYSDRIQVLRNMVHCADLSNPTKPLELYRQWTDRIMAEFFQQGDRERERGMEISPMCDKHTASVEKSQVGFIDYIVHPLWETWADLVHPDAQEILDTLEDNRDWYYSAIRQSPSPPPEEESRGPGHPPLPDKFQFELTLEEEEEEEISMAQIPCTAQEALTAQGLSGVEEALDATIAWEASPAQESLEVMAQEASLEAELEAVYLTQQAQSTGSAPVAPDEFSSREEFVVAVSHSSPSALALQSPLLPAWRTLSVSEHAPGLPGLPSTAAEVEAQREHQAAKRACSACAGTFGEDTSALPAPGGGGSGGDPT
Chain of High affinity 3',5'-cyclic-AMP phosphodiesterase 7A (Q13946 whole entry, the tested form may be a part): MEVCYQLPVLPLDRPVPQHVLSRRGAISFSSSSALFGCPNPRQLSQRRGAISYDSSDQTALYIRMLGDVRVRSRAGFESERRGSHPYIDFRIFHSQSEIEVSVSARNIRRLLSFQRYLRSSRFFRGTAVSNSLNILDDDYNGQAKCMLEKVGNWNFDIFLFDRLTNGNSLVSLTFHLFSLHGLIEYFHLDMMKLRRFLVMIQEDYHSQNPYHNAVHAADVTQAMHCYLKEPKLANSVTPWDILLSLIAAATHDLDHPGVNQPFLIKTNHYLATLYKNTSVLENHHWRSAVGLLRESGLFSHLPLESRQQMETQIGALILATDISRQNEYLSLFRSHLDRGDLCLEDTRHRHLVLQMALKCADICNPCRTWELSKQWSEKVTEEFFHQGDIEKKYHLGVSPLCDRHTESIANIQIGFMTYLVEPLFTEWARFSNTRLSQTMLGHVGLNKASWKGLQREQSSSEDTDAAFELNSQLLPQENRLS

SMILES	IC50 [2]	EC50 [3]	IC50 [4]	IC50 [5]	IC50 [6]	IC50 [7]	IC50 [8]	IC50 [9]	IC50 [12]	IC50 [14]	IC50 [15]	percent relaxation [16]	IC50 [19]	inhibition [21]	Stability [22]	Ratio IC50 [18]	Ratio IC50 [24]	other results
COc1ccc(CNc2nc(N3CCC[C@H]3CO)ncc2C(=O)NCc2ncccn2)cc1Cl	–	–	–	–	–	–	–	–	–	–	–	–	–	–	–	–	–	Ratio Ki [1]: 1000
CCc1ccc(C2c3[nH]c4ccccc4c(=O)c3CN2c2ncc(-c3ccccn3)cn2)o1 (centres undefined)	–	–	–	–	–	–	–	–	–	–	–	–	–	–	–	–	–	IC50 [10]: 0.00053 µM; Ratio IC50 [11]: 4
CCc1ccc([C@@H]2c3[nH]c4ccccc4c3C[C@H]3C(=O)N(CC)C(=O)N23)o1	> 3 µM	0.063 µM	> 20 µM	> 3 µM	> 3 µM	> 3 µM	> 20 µM	> 20 µM	> 1 µM	0.00292 µM	> 10 µM	Dose-dependent effect	0.127 µM	99.5%	Stable	> 342	43	Ratio IC50 [13]: > 1000; Ratio IC50 [17]: > 1000; Ratio IC50 [20]: > 1000; Ratio IC50 [23]: > 1000
CCc1ccc([C@@H]2c3[nH]c4ccccc4c3C[C@@H]3C(=O)N(C)CC(=O)N23)s1	> 4 µM	0.03 µM	> 20 µM	> 4 µM	> 4 µM	> 4 µM	> 20 µM	> 20 µM	0.272 µM	0.00387 µM	> 10 µM	Dose-dependent effect	> 1 µM	97.8%	Stable	70	> 258	Ratio IC50 [13]: > 1000; Ratio IC50 [17]: > 1000; Ratio IC50 [20]: > 1000; Ratio IC50 [23]: > 1000
CN1CCN(C(=O)c2ccc(-c3ccc(C(=O)N4CCc5c([nH]c6ccccc56)C4c4ccc5c(c4)OCO5)o3)cc2)CC1 (racemic)	–	–	–	–	–	–	–	–	–	–	–	–	–	–	–	–	–	Ki [10]: 0.008 µM; Ratio Ki [1]: 187
CCc1ccc(C2c3[nH]c4ccccc4c(=O)c3CN2c2ncc(-c3ccccn3)cn2)s1 (centres undefined)	–	–	–	–	–	–	–	–	–	–	–	–	–	–	–	–	–	Ratio IC50 [11]: 8

Second part, led by results:

IC50 [2]	EC50 [3]	IC50 [4]	IC50 [5]	IC50 [6]	IC50 [7]	IC50 [8]	IC50 [9]	IC50 [12]	IC50 [14]	IC50 [15]	percent relaxation [16]	IC50 [19]	inhibition [21]	Stability [22]	SMILES	Ratio IC50 [18]	Ratio IC50 [24]	other results
> 10 µM	0.078 µM	> 10 µM	> 10 µM	> 10 µM	> 10 µM	> 10 µM	> 10 µM	–	–	–	–	–	–	–	CN1CC(=O)N2[C@H](c3ccc4c(c3)OCO4)c3[nH]c4ccccc4c3C[C@@H]2C1=O	–	–	–
–	0.725 µM	> 20 µM	–	–	–	> 20 µM	> 20 µM	0.119 µM	0.0127 µM	> 10 µM	Dose-dependent effect	> 1 µM	98.4%	Stable	CCc1ccc([C@@H]2c3[nH]c4ccccc4c3C[C@@H]3C(=O)N(C)CC(=O)N23)o1	9	> 79	–
